Data on 19 compounds can be found in ChEMBL document CHEMBL1152895, “Diacylhydrazine derivatives as novel potential chitin biosynthesis inhibitors: design, synthesis, and structure-activity relationship” (Eur J Med Chem, 2009).

Calls of active or inactive are those of the source. No cut-off for these calls is given here.

In general, inhibition refers to the drop in the measured response relative to a control, in per cent.

The assay has as its system Saccharomyces cerevisiae. The assay can be described thus: Inhibition of yeast chitin synthase at 100 ug/mL by high throughput assay. A digest of the protocol:
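Cell-extract enzymatic assay of chitin synthesis. Cells were pelleted at 1500 × g for 10 min at 4 °C, then broken by grinding with glass beads under liquid nitrogen. Activity was scored as percent inhibition, also converted to D = log[a/(100−a)] − log Mw.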

Turning to `CCCCC(CCCC)N(NC(=O)c1cc(C)cc(C)c1)C(=O)c1ccc(CC)cc1`, the inhibition entry is “Active”.
As to `CCCCC(CCCC)N(NC(=O)c1ccccc1Cl)C(=O)c1cccc(F)c1`, the inhibition entry is “Active”.
The value for `CCCCC(CCCC)N(NC(=O)c1ccc(CC)cc1)C(=O)c1ccc2c(c1)OCO2` was “Active”; that for `CCCCC(CCCC)N(NC(=O)c1ccc(CC)cc1)C(=O)c1ccccc1OC` was 79%; that for `CCCCC(CCCC)N(NC(=O)c1ccc(Cl)cc1)C(=O)c1ccccc1OC` was “Active”.
With `CCCCC(CCCC)N(NC(=O)c1cc(OC)c(OC)c(OC)c1)C(=O)c1cc(F)c(OC)c(F)c1F`, the inhibition result is “Active”.
As for `CCCCC(CCCC)N(NC(=O)c1cc(OC)c(OC)c(OC)c1)C(=O)c1ccccc1Cl`, the inhibition entry is “Active”.
In the case of `CCCCC(CCCC)N(NC(=O)c1ccc(Cl)cc1Cl)C(=O)c1cc(C)cc(C)c1` it was “Active”; in that of `CCCCC(CCCC)N(NC(=O)c1ccccc1Cl)C(=O)c1ccccc1OC`, 81%; in that of `CCCCC(CCCC)N(NC(=O)c1cccc(OC)c1)C(=O)c1ccccc1`, “Active”.
In the case of `CCCCC(CCCC)N(NC(=O)c1ccc(CC)cc1)C(=O)c1cc(C)cc(C)c1` it was “Active”.
The value for `CCCCC(CCCC)N(NC(=O)c1ccc(CC)cc1)C(=O)c1ccccc1Cl` was “Active”.
Consider `CCCCC(CCCC)N(NC(=O)c1ccccc1Cl)C(=O)c1ccccc1`, for which the inhibition result was “Active”.
The value for `CCCCC(CCCC)N(NC(=O)c1ccc(Cl)cc1)C(=O)c1cc(C)cc(C)c1` was “Active”; that for `CCCCC(CCCC)N(NC(=O)c1ccc(CC)cc1)C(=O)c1cc(F)c(OC)c(F)c1F` was “Active”.
In the case of `CCCCC(CCCC)N(NC(=O)c1cc(OC)c(OC)c(OC)c1)C(=O)c1cc(C)cc(C)c1` it was “Active”; in that of `CCCCC(CCCC)N(NC(=O)c1ccccc1Cl)C(=O)c1cc(C)cc(C)c1`, “Active”.
As for `CCCCC(CCCC)N(NC(=O)c1ccccc1Cl)C(=O)c1ccc(F)cc1`, the inhibition entry was “Active”.
The value for `CCCCC(CCCC)N(NC(=O)c1ccc(CC)cc1)C(=O)CCl` was “Active”.
